PubChem BioAssay AID775 (SRMLSC, 2007)
About 900 (0.69%) of roughly 130,000 compounds were called active. The sample as a whole holds a higher share of actives than the screen did. Unmarked numbers belong to inactive results.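 Rule for the calls: active = inhibition above a set limit, placed 3 SD over the median of all compounds (cut at about 26% in these data); inactive = the rest.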

Test: rescue of nicotinamide-shortened yeast lifespan – S. cerevisiae, OD615, primary screen (AID 775);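 note: 0% = nicotinamide-treated wells and 100% = cells grown without nicotinamide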
Settings: S. cerevisiae growth with nicotinamide, at 10 µM, active compounds read high, deaD strain in restrictive glucose medium
Outline: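 assay system = DeaD-strain S. cerevisiae | buffer or medium = restrictive glucose medium | reagent = 1.5 mM nicotinamide | compound = 10 µM single point, 0.25% DMSO | incubation = 48 h compound exposure at 30 °C, humidified | signal = OD615 measurement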

SMILES | inhibition of the nicotinamide effect
CCOC(=O)C1CCN(C(=O)/C=C/c2cc(OC)c(OC)c(OC)c2)CC1 | -0.86%
CCS(=O)(=O)Nc1cccc(-c2cc(-c3ccccc3)c3cc(C)ccc3n2)c1 | 1.36%
CN(c1ccccc1)S(=O)(=O)c1cccc(NC(=O)Cc2c(F)cccc2Cl)c1 | 1.53%
O=C(COC(=O)CCCNC(=O)c1ccc(Cl)cc1)Nc1cc(Cl)ccc1Cl | 5.47%
S=C(NCCc1ccccc1)NCC1CCCO1 (stereo unspecified) | 1.76%
Cc1c(C2=CCN(S(=O)(=O)c3ccc(Cl)cc3)CC2)c2ccccc2n1C | 2.05%
CC(Sc1nc(-c2ccccc2)cc(C(F)(F)F)n1)C(=O)Nc1ccc2c(c1)OCO2 (stereo unspecified) | -1.2%
COc1ccc([C@H]2[C@H](C(C)=O)N3N=Cc4ccccc4C3C23C(=O)OC(C)(C)OC3=O)cc1 (stereo partly specified) | 30.5% (active)
Cc1ccc2sc(NNC(=O)c3ccc4c(c3)OCCO4)nc2c1C | 0%
COc1ccc(C(=O)COC(=O)c2ccc3ccccc3n2)cc1 | -4.94%
O=C(CN1C(=O)NC2(CCCCCC2)C1=O)NCc1cccs1 | 7.48%
O=C(NCCOCc1ccc(Cl)cc1)c1ncn[nH]1 | 1.27%
O=C(/C=C/NCc1ccc(F)cc1)c1ccccc1 | 26.6% (active)
COc1ccccc1C1CC(=O)n2c(nc(-c3ccccc3)c2-c2ccccc2)S1 (stereo unspecified) | 0.78%
O=C(Nc1ccc2ccccc2c1)/C(=C/c1cccc(Br)c1)NC(=O)c1ccco1 | -1.18%
O=S(=O)(ON(c1ccccc1)S(=O)(=O)c1ccccc1)c1ccccc1 | 43.7% (active)
O=C(NCCc1ccccc1)C1CCC(Cn2c(=O)c3ccccc3n(Cc3cccnc3)c2=O)CC1 (stereo unspecified) | 0.76%
Cc1nc2c(C(=O)NCc3cccs3)cnn2c(C)c1Cc1ccc(F)cc1 | 7.32%
Cc1ccc(CC(=O)Nc2ccc(OC(F)F)c(Cl)c2)cc1C | 0.1%
COC(=O)c1ccc(C(=O)OC)c(NC(=S)N2CCN(c3ccc(F)cc3)CC2)c1 | -4.39%
Cc1cc(C(=O)COc2ccccc2[N+](=O)[O-])c(C)n1-c1cccc(S(=O)(=O)N2CCOCC2)c1 | 1.02%

SMILES | inhibition of the nicotinamide effect
N#Cc1ccc(N2Cc3ccccc3/C2=N/C(=O)Nc2ccc(Cl)cc2)cc1 | -2.85%
Cc1ccc(S(=O)(=O)Nc2ccccc2CNc2c(C)n(C)n(-c3ccccc3)c2=O)cc1 | 43% (active)
CCN(c1ccccc1)S(=O)(=O)c1ccc(N)cc1 | -3.49%
O=C(C(Cl)Cl)N1CCN(c2ccccn2)CC1 | 1.15%
Cn1cccc1/C=C1\SC(=S)N(NC(=O)c2ccc(Cl)cc2)C1=O | 3.79%
Cc1ccc(C(=O)OCc2nc(N)nc(Nc3ccccc3C)n2)cc1 | -3.73%
Cc1cccc(N2C(=O)SC(SC(=Nc3ccccc3)Nc3ccccc3)C2=O)c1 (stereo unspecified) | 7.31%
O=C(CCCO)N/N=C/c1cc(Br)ccc1O | 25%
CNC(=O)/C(C#N)=C/c1c(F)cccc1Cl | 43.1% (active)
O=C(COC(=O)/C=C/c1nc2ccccc2s1)Nc1ccccc1Oc1ccccc1 | -1.04%
O=C(CSc1nc2ccccc2o1)N1c2ccccc2Sc2ccc(Cl)cc21 | -7.73%
Cc1nnc(-c2ccc(Oc3ccc(C)c(C)c3)c([N+](=O)[O-])c2)o1 | -6.06%
Cc1nnc(NC(=O)/C=C/c2ccco2)s1 | -3.6%
S=C1Nc2cc(Cl)ccc2Sc2ccccc21 | 2.87%
CC1Cc2ccccc2N1C(=O)Cn1cnc2ccccc2c1=O (stereo unspecified) | 55.5% (active)
COc1ccc(-n2c(=S)[nH]c3sc4c(c3c2=O)CCc2ccccc2-4)cc1 | 8.03%
CC(C)C(=O)N1CCN(CCN=CC2=C(O)CC(c3ccco3)CC2=O)CC1 (stereo unspecified) | -8.76%
CCOC12CC(C)(C)CC(C)(CC3=C1C(=O)CC(C)(C)C3)C2 (stereo unspecified) | 7.4%
O=C(/C=C/c1ccc([N+](=O)[O-])cc1)NCCSCc1ccco1 | -1.15%
CCOc1ccccc1/C=c1\sc2nc(-c3ccco3)nn2c1=O | 21.5%
COC(=O)c1ccc(/C=N\n2c(C)nnc2C)cc1 | 27.3% (active)

SMILES | inhibition of the nicotinamide effect
Cc1nccn1CC(=O)N/N=C/c1ccc(O)c(O)c1 | 0.31%
Cc1cc(C=O)c(C)n1-c1ccc(NC2CCCCC2)c([N+](=O)[O-])c1 | -25.3%
CCOC(=O)c1c(NC(=O)C2(C)Cc3ccccc3C(=O)O2)sc2c1CCCC2 (stereo unspecified) | 1.18%
COc1cc(NC(=S)NNC(=O)CC(C)C)c(OC)cc1Cl | 0.62%
CCCc1cc(=O)[nH]c(SCc2cc(=O)oc3c(C)c(C)ccc23)n1 | 4.9%
COc1cc(OC)nc(S(C)(=O)=O)n1 | 2.39%
NC(=S)N/N=C/c1coc2cc(Cl)ccc2c1=O | 38.1% (active)
O=C(CS(=O)(=O)Cc1ccccc1)NCC1CCCO1 (stereo unspecified) | 46.3% (active)
Cc1cc(NS(=O)(=O)c2ccc(NC(=S)NC(=O)c3ccc(F)cc3Cl)cc2)no1 | -5.54%
CC12CN3CC(C)(CN(C1)C3c1ccc(Cl)cc1Cl)C2=O (stereo unspecified) | 30.1% (active)
CCOC(=O)c1c(NC(=O)Cn2nc(C(F)(F)F)cc2C)sc2c1CCC2 | -3.99%
COc1ccc(-c2cc(C(F)(F)F)nc(SCC(=O)Nc3ccc4c(c3)OCO4)n2)cc1OC | 3.91%
O=C(Nc1cc(C(F)(F)F)ccc1Cl)C(=O)N1CCCCC1 | -4.64%
CCn1c(NC(=O)c2nn(C)cc2Br)nc2ccccc21 | -7.14%
COC(=O)C1=C(NC(=O)C(C)(C)C)CCS1 | -1.21%
Cc1ccc(-c2nnc(SCC(=O)N/N=C/c3cccs3)n2-c2ccc(C)cc2)cc1 | -1.13%
O=C(NCc1ccccc1Cl)C1CCC(CNc2c(N3CCCCC3)c(=O)c2=O)CC1 (stereo unspecified) | 3.91%
COCC(C)N=CC1=C(O)CC(C)(C)CC1=O (stereo unspecified) | -1.64%
Cc1[nH]c2ccccc2c1/C=N\NC(=O)Cn1nnc(-c2ccccc2)n1 | 1.83%
